Compound activity: PubChem BioAssay, several laboratories
ATG4B inh = inhibitors of human ATG4B cysteine protease; AID 504462; inhibition, % at 8.33 µM; ATG4B cleavage of LC3-PLA2, NBD-HPC fluorescence, 1 h; actives 0.51% (n = 340,000); Q9Y4P1; in the data active means inhibition above about 40%
Target sequence (Q9Y4P1 whole entry, looked up): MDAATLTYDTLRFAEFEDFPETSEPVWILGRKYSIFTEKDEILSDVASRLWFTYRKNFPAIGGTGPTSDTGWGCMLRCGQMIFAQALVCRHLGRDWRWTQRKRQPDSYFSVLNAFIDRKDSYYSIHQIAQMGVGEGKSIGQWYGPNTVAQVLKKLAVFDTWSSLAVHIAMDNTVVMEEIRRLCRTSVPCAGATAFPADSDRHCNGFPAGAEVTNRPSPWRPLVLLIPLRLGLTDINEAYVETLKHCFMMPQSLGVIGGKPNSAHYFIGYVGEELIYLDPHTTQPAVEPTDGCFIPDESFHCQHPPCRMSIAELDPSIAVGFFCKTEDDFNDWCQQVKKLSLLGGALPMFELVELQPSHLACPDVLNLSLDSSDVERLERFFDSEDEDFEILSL
SENP1 inh = SENP1 (human) catalytic domain inhibition; recombinant SENP1 catalytic domain, CyPet-SUMO1-YPet FRET cleavage; actives 0.21% (n = 360,000); inhibition, % at 10 µM; Q9P0U3;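 active means inhibition at least 30% at 10 µM, raw YFP signal under a set limit, fluorescence ratio 0.5 to 1.5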
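Controls: no-enzyme wells low, DMSO-plus-enzyme wells high control. Test system: human recombinant His6-tagged SENP1 catalytic domain enzyme. Reagent: SFCypet-SUMO1-SFYpet FRET protein substrate, 25 nM final. Doses: one dose per compound, 10 µM, 0.5% DMSO. Detection: FRET, CFP and YFP emission. Timing: 50 min reaction at room temperature.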
UCH37 DUB inh = inhibitors of human deubiquitinating enzyme UCH37; AID 588478; purified proteasome/UCH37, Ub-AMC cleavage fluorescence; actives 0.33% (n = 330,000); Q9Y5K5; inhibition, % (no concentration beside the values);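 active means mean inhibition over replicate wells above about 20%, limit read from the data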
Target sequence (Q9Y5K5 whole entry, looked up): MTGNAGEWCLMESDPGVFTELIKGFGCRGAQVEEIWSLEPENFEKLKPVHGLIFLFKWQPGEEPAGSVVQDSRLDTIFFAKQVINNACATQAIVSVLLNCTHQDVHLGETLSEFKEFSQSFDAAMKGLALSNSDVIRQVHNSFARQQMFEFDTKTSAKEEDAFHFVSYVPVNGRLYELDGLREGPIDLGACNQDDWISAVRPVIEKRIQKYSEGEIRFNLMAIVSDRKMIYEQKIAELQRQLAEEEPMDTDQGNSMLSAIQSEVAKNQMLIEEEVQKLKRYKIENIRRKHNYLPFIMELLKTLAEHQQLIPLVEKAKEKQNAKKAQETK
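assay system = human UCH37 enzyme supplied as purified proteasome complex | amount = proteasome at 0.15 nM in the dispensed enzyme solution | schedule = 30 min compound-proteasome preincubation then 25 min substrate reaction, room temperature | measured by = fluorescence, ex 355 nm, em 460 nm | benchmarks = no-proteasome wells (full inhibition) and compound-free wells (no inhibition)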
NR3A LBD binder = NR3A (human) ligand-binding domain modulation | Tm shift relative to glycine control, % at 25 µM | AID 1259313 | actives 2.5% (n = 340,000) | NR3A LBD differential scanning fluorimetry, Tm shift; 0% = protein alone, 100% = glycine-bound protein;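 active means melting temperature shift of at least 10% of the positive control shift, at one fixed dose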
NadD inh = NadD (S. aureus) enzyme inhibition. purified NadD enzyme, colorimetric absorbance read-out. inhibition, % at 20 µM. actives 0.78% (n = 360,000). AID 602399; in the data active means inhibition above about 26%
Of the large screens only hits and unclear results are named; the others gave an inactive call. Only some compounds are listed: those with a hit (about 3.6% of all), similar ones and a draw of the others.

O=C(Nc1cccc(Br)c1)c1ccc(CSc2ccccc2)cc1	NR3A LBD binder 30
COc1ccc(NC(=O)CN2C(=O)/C(=C3\SC(=S)N(CCC(=O)O)C3=O)c3ccccc32)cc1	NadD inh 51
O=C(Cn1cccc1C(=O)c1ccccc1)NCCc1ccccc1	none
Cc1c(C(=O)N/N=C/c2ccccc2)[nH]c2ccc(Cl)cc12	NR3A LBD binder 30 (no result: UCH37 DUB inh)
O=C(NCCc1c[nH]c2ccccc12)c1ccc2c(c1)OCO2	NR3A LBD binder 22
CCOc1ccccc1NC(=O)C(OC(=O)c1ccccc1)c1ccccc1 (stereo not given)	none
O=C(NN=Cc1ccc(O)cc1)c1cc(C2CC2)[nH]n1	none (no result: ATG4B inh, SENP1 inh, NR3A LBD binder, NadD inh)
O=C(N/N=C/c1ccc(Cl)c([N+](=O)[O-])c1)c1cc(-c2ccccc2)nc2ccccc12	none (no result: UCH37 DUB inh)
CC1CCN(Cc2c(C(=O)N/N=C/c3cc(Cl)ccc3O)nnn2-c2nonc2N)CC1	NadD inh 29.8 (no result: UCH37 DUB inh)
O=[N+]([O-])c1ccc(Cl)c(S(=O)(=O)Nc2ccc(-c3ccc(N4CCCC4)nn3)cc2)c1	none
Cc1ccc(C)c(N2CCN(C(=O)CCc3nc(-c4ccccc4)no3)CC2)c1	NR3A LBD binder 15
O=C(COc1cccnc1[N+](=O)[O-])N1CCN(S(=O)(=O)c2ccc3ccccc3c2)CC1	NR3A LBD binder 14
CCOC(=O)c1c(C)[nH]c2ccc(O)cc12	NR3A LBD binder 26
CCOc1ccc(-n2c(SCC(=O)N3CCc4ccccc43)nnc2-c2c[nH]c3ccccc23)cc1	none
COC(=O)c1ccc(NC(=S)NC(=O)c2cc(-c3ccccc3)nc3ccccc23)cc1	none (no result: UCH37 DUB inh)
CCSC1=N/C(=C\c2ccc(C)s2)C(=O)S1	NR3A LBD binder 13
Cc1ccc(NC(=O)Nc2nnc(Cc3ccc([N+](=O)[O-])cc3)s2)cc1C	NR3A LBD binder 25.1
O=c1oc(C2(O)CCCCC2)cc2ccc(-c3ccc4[nH]ccc4c3)cc12	NR3A LBD binder 11
CCOC(=O)Cc1cc(-c2ccc(O)cc2)nc2ccc3ccccc3c12	NR3A LBD binder 18.4
O=C(c1ccc(C(=O)N2CCCc3ccccc32)s1)N1CCCc2ccccc21	none
COC(=O)[C@H]1Cc2c([nH]c3ccccc23)[C@H](c2ccccc2)N1	NR3A LBD binder 10
COc1ccc2cc(C=NNC(=O)CN(c3ccccc3)S(=O)(=O)c3ccccc3)c(Cl)nc2c1	none (no result: ATG4B inh, SENP1 inh, NR3A LBD binder, NadD inh)
NC(CC(=O)Nc1ccc(F)cc1)=NO	none (no result: ATG4B inh, SENP1 inh, NR3A LBD binder, NadD inh)
C/C(=C/C=NNc1nc(N2CCCCC2)nc(N2CCCCC2)n1)c1ccccc1	none (no result: ATG4B inh, SENP1 inh, NR3A LBD binder, NadD inh)
COc1ccc(C=N/N=C2/NC(=O)C(CC(=O)O)S2)cc1OS(=O)(=O)c1ccccc1 (stereo not given)	none (no result: ATG4B inh, SENP1 inh, NR3A LBD binder, NadD inh)
CC(=O)NC(CC(C)C)C(=O)NC(Cc1ccccc1)C(=O)CCl (stereo not given)	NR3A LBD binder 17 (no result: UCH37 DUB inh)
Cc1ccccc1NC(=O)CCC(=O)NN=Cc1cc([N+](=O)[O-])ccc1O	none (no result: ATG4B inh, SENP1 inh, NR3A LBD binder, NadD inh)
Cc1ccc(S(=O)(=O)N=C(c2ccccc2)N(C)S(=O)(=O)c2ccccc2)cc1	none (no result: ATG4B inh, SENP1 inh, NR3A LBD binder, NadD inh)
C[C@@H]1CC[C@]2(C(=O)O)CC[C@]3(C)C(=CCC4[C@]56CC[C@@](O)(OC5)C(C)(C)C6CC[C@]43C)C2[C@H]1C (stereo not given in full)	none
FC(F)(F)COc1nc(OCC(F)(F)F)nc(N2CCN(c3ccccc3)CC2)n1	NR3A LBD binder 12
C[C@H]1[C@H](C)CC[C@]2(C(=O)O)CC[C@]3(C)C(=CC[C@@H]4[C@@]5(C)C[C@@H](O)[C@H](O)C(C)(C)[C@@H]5CC[C@]43C)[C@H]12	NadD inh 35 (no result: UCH37 DUB inh)
Cc1cc(C)n(Cc2ccc(NC(=O)c3ccc(COc4ccccc4Br)cc3)cc2)n1	NR3A LBD binder 10.2
CC(CC(=O)Nc1cccnc1)=NNC(=O)c1ccc([N+](=O)[O-])c(Cl)c1	none (no result: ATG4B inh, SENP1 inh, NR3A LBD binder, NadD inh)
COc1ccc(C=NNC(=O)c2cc(-c3ccccc3OC(C)C)nc3ccccc23)cc1CN1CCOCC1	none (no result: ATG4B inh, SENP1 inh, NR3A LBD binder, NadD inh)
CCC1=C(OC(=O)c2ccccc2)C(C)(C)C(c2ccccc2)OC1=O (stereo not given)	NR3A LBD binder 14
Cc1cc(NC(=O)c2cc3ccccc3o2)ccc1NC(=O)c1ccccc1	NR3A LBD binder 16
COc1ccc2cc(/C=N/NC(=O)CN(c3ccccc3C)S(=O)(=O)c3ccccc3)c(Cl)nc2c1	NR3A LBD binder 11 (no result: UCH37 DUB inh)
Cc1ccc(-c2nc3ccccc3s2)cc1NC(=S)NC(=O)/C=C/c1ccco1	none
COc1ccc(NS(=O)(=O)c2cccc(C(=O)N/N=C/c3c(F)c(F)c(F)c(F)c3F)c2)cc1	NR3A LBD binder 12 (no result: UCH37 DUB inh)
COc1ccc(CSCCNC(=S)Nc2ccccc2)cc1Cl	none
COc1ccccc1N1CCN(c2nc(C)nc3c2oc2ccccc23)CC1	ATG4B inh 45
CN(C)Cc1c(C(=O)NN=Cc2ccncc2)nnn1-c1nonc1N	none (no result: ATG4B inh, SENP1 inh, NR3A LBD binder, NadD inh)
CCCOc1cccc(-c2cc(C(=O)NNC(=S)NCC)c3ccccc3n2)c1	NR3A LBD binder 14.2
Cc1c(CCOC(=O)CC23CC4CC(CC(C4)C2)C3)sc[n+]1CC(=O)c1ccccc1	none
Cc1nc(NN=Cc2cccc(F)c2)cc(N2CCOCC2)n1	none (no result: ATG4B inh, SENP1 inh, NR3A LBD binder, NadD inh)
Cc1cc(=O)[nH]c(NN=Cc2ccc(Cl)c([N+](=O)[O-])c2)n1	none (no result: ATG4B inh, SENP1 inh, NR3A LBD binder, NadD inh)
Cc1ccc(C=Nn2c(C3CCCCC3)n[nH]c2=S)o1	none (no result: ATG4B inh, SENP1 inh, NR3A LBD binder, NadD inh)
CCOC(=O)C1=C(CC)Nc2ccccc2N=C1NC(=O)c1cc(S(=O)(=O)N(C)C)ccc1Cl	NR3A LBD binder 17.2
CCC(=O)Nc1ccc(-c2cc(-c3ccccc3)nc(-c3ccc(NC(=O)CC)cc3)n2)cc1	NR3A LBD binder 16
CNC(=S)NN=Cc1cn(Cc2ccc(F)cc2)c2ccccc12	none (no result: ATG4B inh, SENP1 inh, NR3A LBD binder, NadD inh)
CCCN(C(=O)Cc1nc(N)n[nH]1)C1(C(=O)Nc2ccccc2C)CCCCC1	UCH37 DUB inh 25
O=C1C(=O)N(CCCN2CCOCC2)C(c2ccc(F)cc2)/C1=C(/O)c1ccccc1 (stereo not given)	UCH37 DUB inh 23
CCOc1ccc(C2/C(=C(\O)c3ccc(OC)c(OC)c3)C(=O)C(=O)N2c2cc(C)on2)cc1OC (stereo not given)	none
O=S(=O)(N/N=C1/CC(c2ccccc2)Oc2ccccc21)c1ccc(Br)cc1 (stereo not given)	NR3A LBD binder 21 (no result: UCH37 DUB inh)
CC(CC(=O)Nc1ccc(OCc2ccccc2)cc1)=NNC(=O)C(=O)Nc1ccc(C)c(Cl)c1	none (no result: ATG4B inh, SENP1 inh, NR3A LBD binder, NadD inh)
N#CC(=NO)c1nc2ccccc2[nH]1	none (no result: ATG4B inh, SENP1 inh, NR3A LBD binder, NadD inh)
COc1ccc(-c2c(C)nn3c(-c4ccccc4)cc(C)nc23)cc1	NR3A LBD binder 15.3
Cc1ccsc1/C=N/Nc1cccc(C(=O)O)c1	NR3A LBD binder 20 (no result: UCH37 DUB inh)
CC(N=c1ccccn1C(=O)Nc1ccc(Cl)cc1)c1ccco1 (stereo not given)	NR3A LBD binder 24 (no result: SENP1 inh, NadD inh)
CCOc1ccc(NC(=O)Nc2cc(C(=O)O)ccc2N2CC3CC(C2)c2cccc(=O)n2C3)cc1 (stereo not given)	NR3A LBD binder 11
O=C(Nc1ccc(NC(=O)c2cc3ccccc3o2)cc1)c1ccc2c(c1)OCCO2	NR3A LBD binder 21
Cc1ccc(S(=O)(=O)N[C@H](C(=O)OCC(=O)NC(=O)C2CCCCC2)C(C)C)cc1	NR3A LBD binder 23
CC(=NNC(=O)c1ccc(=O)[nH]n1)c1cccnc1	none (no result: ATG4B inh, SENP1 inh, NR3A LBD binder, NadD inh)
Brc1ccc(-c2nc(NN=Cc3cccnc3)c3ccccc3n2)cc1	none (no result: ATG4B inh, SENP1 inh, NR3A LBD binder, NadD inh)
